Results as given in ChEMBL document CHEMBL3600335 (Bioorg Med Chem Lett, 2015).
Values after ≈ are worked out from the molar mass of the structure shown. Active and inactive are the calls of the source. No cut-off for these calls is given here.

Key:
[1] = test system: Human alphaherpesvirus 1; assay: Antiviral activity against HSV-1 15577 infected in African green monkey Vero cells assessed as reduction of virus-induced cytopathic effect after 4 to 6 days by light microscopic analysis; type: functional, organism-based; settings: Human alphaherpesvirus 1, 15577, Vero
[2] = Selectivity index, ratio of CC50 for African green monkey Vero cells to IC50 for HSV-1 F; type: functional
[3] = Cytotoxicity against African green monkey Vero cells after 2 days by neutral red uptake assay; type: cell-based; settings: chlorocebus sabaeus
[4] = Selectivity index, ratio of CC50 for African green monkey Vero cells to IC50 for HSV-2 G; type: functional
[5] = Selectivity index, ratio of CC50 for African green monkey RC-37 cells to IC50 for HSV-1 KOS; type: functional
[6] = test system: Human alphaherpesvirus 2; assay: Antiviral activity against HSV-2 G infected in African green monkey Vero cells after 2 days by plaque reduction assay; type: functional, organism-based; settings: Human alphaherpesvirus 2, strain G, 48 h
[7] = test system: Human alphaherpesvirus 1; assay: Antiviral activity against HSV-1 KOS infected in African green monkey RC-37 cells assessed as inhibition of viral replication incubated with virus for 1 hr followed by viral adsorbtion to cells for 1 hr measured after 3 days by plaque reduction assay; type: functional, organism-based; settings: Human alphaherpesvirus 1, KOS
[8] = test system: Human alphaherpesvirus 1; assay: Antiviral activity against HSV-1 F infected in African green monkey Vero cells after 2 days by plaque reduction assay; type: functional, organism-based; settings: Human alphaherpesvirus 1, strain F, 48 h
[9] = Cytotoxicity against African green monkey RC-37 cells assessed as cell viability after 3 days by neutral red uptake assay; type: cell-based; settings: chlorocebus aethiops
[10] = target: Human immunodeficiency virus type 1 reverse transcriptase (Human immunodeficiency virus 1) (UniProt Q72547); assay: Inhibition of HIV-1 reverse transcriptase in human Jurkat cells assessed as ratio MTT activity to reverse transcriptase activity with compound/reverse transcriptase activity with DMSO at 5 ug/ml after 72 hrs; type: cell-based
How it was run: (§1)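 Jurkat cells infected with HIV-1 in the presence of compound, with DMSO as solvent control. Viability was read by MTT assay and HIV replication by reverse transcriptase activity assay. The value is the ratio MTT activity/(RT activity with compound/RT activity in DMSO).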

[11] = target: Human immunodeficiency virus type 1 reverse transcriptase (Human immunodeficiency virus 1) (UniProt Q72547); assay: Inhibition of HIV-1 reverse transcriptase at 37.5 to 150 ug/ml by Roche colorimetric assay
[12] = target: Human immunodeficiency virus type 1 reverse transcriptase (Human immunodeficiency virus 1) (UniProt Q72547); assay: Inhibition of HIV-1 reverse transcriptase in human Jurkat cells assessed as ratio MTT activity to reverse transcriptase activity with compound/reverse transcriptase activity with DMSO at 1 ug/ml after 72 hrs; type: cell-based; how it was run: as §1
[13] = target: T1, Albumin (Homo sapiens, UniProt P02768); assay: Binding affinity to human serum albumin with excitation at 285 nm by fluorescence emission spectroscopic analysis; type: ADME
How it was run: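 Human serum albumin was titrated by fluorescence with the compound, using excitation at 285 nm. Kd was calculated from the titration spectra.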

[14] = target: T1, Albumin; assay: Binding affinity to human serum albumin with excitation at 285 nm assessed as association constant by fluorescence emission spectroscopic analysis; type: ADME; settings: isolated protein, 0.285 µM
[15] = target: T1, Albumin; assay: Binding affinity to human serum albumin with excitation at 285 nm after 30 mins by fluorescence spectrophotometric analysis; type: ADME
[16] = Solubility of the compound in water at room temperature; type: physicochemical
[17] = test system: Human alphaherpesvirus 2; assay: Antiviral activity against HSV-2 186 infected in African green monkey Vero cells assessed as inhibition of viral yield after 48 hrs by crystal violet staining; type: functional, cell-based, strain 186
How it was run: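 Viral replication yield reduction assay against HSV-2 strain 186 over a range of drug concentrations. Viral titer was averaged from quadruplicate samples at each concentration, and IC50 was calculated from the titers. Compounds were tested in two separate experiments.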

[18] = Selectivity index, ratio of CC50 for African green monkey Vero cells to IC50 for HSV-2 186; type: functional
[19] = target: T1, Albumin; assay: Binding affinity to human serum albumin with excitation at 295 nm after 30 mins by fluorescence spectrophotometric analysis; type: ADME
[20] = test system: Human alphaherpesvirus 1; assay: Antiviral activity against HSV-1 15578 infected in African green monkey Vero cells assessed as reduction of virus-induced cytopathic effect after 4 to 6 days by light microscopic analysis; type: functional, organism-based; settings: Human alphaherpesvirus 1, 15578, Vero
[21] = Cytotoxicity against African green monkey Vero cells assessed as cell viability after 3 days by MTT assay; type: cell-based; settings: chlorocebus sabaeus
[22] = Selectivity index, ratio of CC50 for African green monkey Vero cells to IC50 for HSV-1 15578; type: functional
[23] = Cytotoxicity against African green monkey Vero cells assessed as cell viability after 48 hrs by Alamar Blue assay; type: cell-based; settings: chlorocebus sabaeus
[24] = Cytotoxicity against African green monkey Vero cells assessed as cell viability after 2 days by trypan blue exclusion assay; type: cell-based; settings: chlorocebus sabaeus
[25] = test system: Human alphaherpesvirus 1; assay: Antiviral activity against HSV-1 7401H infected in African green monkey Vero cells after 2 to 3 days by plaque reduction assay; settings: Human alphaherpesvirus 1, 7401H
[26] = Selectivity index, ratio of CC50 for African green monkey Vero cells to IC50 for HSV-1 7401H; type: functional
[27] = Human alphaherpesvirus 2, strain 186, Vero, 48 h

T1 sequence (P02768 whole entry): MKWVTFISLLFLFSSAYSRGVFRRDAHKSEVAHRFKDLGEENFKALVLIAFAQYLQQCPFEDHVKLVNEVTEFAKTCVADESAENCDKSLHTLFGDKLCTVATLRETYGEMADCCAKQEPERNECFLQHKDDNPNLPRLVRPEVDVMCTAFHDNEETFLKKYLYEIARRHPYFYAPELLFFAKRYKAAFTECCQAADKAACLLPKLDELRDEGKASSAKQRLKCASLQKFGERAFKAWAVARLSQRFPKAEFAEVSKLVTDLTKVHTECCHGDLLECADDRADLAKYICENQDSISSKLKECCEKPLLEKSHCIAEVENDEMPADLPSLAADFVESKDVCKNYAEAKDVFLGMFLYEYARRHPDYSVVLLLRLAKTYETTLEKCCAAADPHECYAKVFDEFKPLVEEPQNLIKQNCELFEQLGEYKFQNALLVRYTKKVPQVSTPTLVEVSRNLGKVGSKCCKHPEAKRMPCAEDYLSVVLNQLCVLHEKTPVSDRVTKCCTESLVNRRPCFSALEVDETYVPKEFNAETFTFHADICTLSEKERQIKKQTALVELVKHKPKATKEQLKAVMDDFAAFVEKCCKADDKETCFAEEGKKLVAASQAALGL

Molecule `C=C(C)[C@@H]1CC[C@]2(C(=O)O)CC[C@]3(C)[C@H](CC[C@@H]4[C@@]5(C)CC[C@@H](O)[C@@](C)(C(=O)O)[C@@H]5CC[C@]43C)[C@@H]12` has an IC50 [1] of 64.4 µM.

In the case of `C=C(C)[C@@H]1CC[C@]2(CO)CC[C@]3(C)[C@H](CC[C@@H]4[C@@]5(C)CC[C@H](O)C(C)(C)[C@@H]5CC[C@]43C)[C@@H]12` [BETULIN], the “Ratio CC50/IC50” value [2] is reported as 183, the CC50 at 48 h [3] is reported as 165 µM and the “Ratio CC50/IC50” value [4] is reported as 17.6. For the same molecule, the “Ratio CC50/IC50” value [5] was 71, the IC50 [6] was 9.4 µM and the IC50 [7] was 0.7 µM. The IC50 [8] was 0.9 µM and the CC50 at 72 h [9] was 49.7 µM.

For `C=C(C)[C@@H]1CC[C@]2(C(=O)O)CC[C@]3(C)[C@H](CC[C@@H]4[C@@]5(C)CC[C@H](O)C(C)(C)[C@@H]5CC[C@]43C)[C@@H]12`, the Ratio [10] was 0.649, the inhibition [11] was “inactive” and the Ratio [12] was 0.158.

With `C=C(C)[C@@H]1CC[C@]2(C(=O)O)CC[C@]3(C)[C@H](CC[C@@H]4[C@@]5(C)CC[C@H](O)C(C)(C)[C@@H]5CC[C@]43C)[C@@H]12` [BETULINIC ACID] the Kd [13] was 0.593 µM, the “Ratio CC50/IC50” value [5] was 15.6 and the IC50 [7] was 0.7 µM. The Ka [14] was 1.685 ×10⁶ /M, the Kd [15] was 4.5 µM and the solubility [16] was 0.02 µg/mL (≈ 0.0438 µM). For the same molecule, the IC50 [17, 27] was 1.6 µM, the “Ratio CC50/IC50” value [18] was over 62.5 and the Kd [19] was 1.3 µM. For the same molecule, the CC50 at 72 h [9] was 10.9 µM.

In the case of `C=C(C)[C@@H]1CC[C@]2(C(=O)O)CC[C@]3(C)[C@H](CC[C@@H]4[C@@]5(C)CC[C@@H](OS(=O)(=O)O)C(C)(C)[C@@H]5CC[C@]43C)[C@@H]12`, the IC50 [20] is reported as 45.7 µM, the CC50 at 72 h [21] is reported as 228 µM and the “Ratio CC50/IC50” value [22] is reported as 5.

For `C=C(C)[C@@H]1CC[C@]2(C(=O)N[C@H](C)C(=O)[O-])CC[C@]3(C)[C@H](CC[C@@H]4[C@@]5(C)CC[C@H](O)C(C)(C)[C@@H]5CC[C@]43C)[C@@H]12.CCCCCCCCCCCC[N+](C)(C)Cc1ccccc1`, the CC50 at 48 h [23] was 10.5 µM, the Kd [15] was 19 µM and the IC50 [17, 27] was 0.9 µM. The “Ratio CC50/IC50” value [18] was 11.6 and the Kd [19] was 19 µM.

`C=C(C)[C@@H]1CC[C@]2(C(=O)N[C@H](C)C(=O)[O-])CC[C@]3(C)[C@H](CC[C@@H]4[C@@]5(C)CC[C@H](O)C(C)(C)[C@@H]5CC[C@]43C)[C@@H]12.C[N+](C)(C)CCO` gave a CC50 at 48 h [23] of over 100 µM, a Kd [15] of 47 µM and an IC50 [17, 27] of 0.6 µM. The “Ratio CC50/IC50” value [18] was over 166.7 and the Kd [19] was 37 µM.

With `C=C(C)[C@@H]1CC[C@]2(C(=O)O)CC[C@]3(C)[C@H](CC[C@@H]4[C@@]5(C)CCC(=O)C(C)(C)[C@@H]5CC[C@]43C)[C@@H]12` [BETUNOLIC ACID] the CC50 at 48 h [24] was 35.6 µM, the IC50 [25] was 5.7 µM and the “Ratio CC50/IC50” value [26] was 6.2.

Molecule `C=C(C)[C@@H]1CC[C@]2(C(=O)[O-])CC[C@]3(C)[C@H](CC[C@@H]4[C@@]5(C)CC[C@H](O)C(C)(C)[C@@H]5CC[C@]43C)[C@@H]12.CCCCCCCCCCCC[N+](C)(C)Cc1ccccc1` has a CC50 at 48 h [23] of 12 µM, a Kd [15] of 1.6 µM and an IC50 [17, 27] of 7.2 µM. The “Ratio CC50/IC50” value [18] was 1.7 and the Kd [19] was 1.9 µM.

With `C=C(C)[C@@H]1CC[C@]2(C(=O)[O-])CC[C@]3(C)[C@H](CC[C@@H]4[C@@]5(C)CC[C@H](O)C(C)(C)[C@@H]5CC[C@]43C)[C@@H]12.C[N+](C)(C)CCO` the CC50 at 48 h [23] was over 100 µM, the Kd [15] was 3.9 µM and the IC50 ([17]; vero) was 0.9 µM. The “Ratio CC50/IC50” value [18] was over 111.1 and the Kd [19] was 4 µM.
